According to ChEMBL document CHEMBL1156776, “Hybrid inhibitors of phosphatidylinositol 3-kinase (PI3K) and the mammalian target of rapamycin (mTOR): design, synthesis, and superior antitumor activity of novel wortmannin-rapamycin conjugates” (J Med Chem, 2010):
Values after ≈ are worked out from the molar mass of the structure shown. Each block holds one compound with its values, some of them ahead of it. Active and inactive are the calls of the source. The rule behind the calls is not given here.

Columns and labels:
[1] = Stability in mouse plasma assessed as compound remaining after 60 mins relative to basal level; type: ADME, cell-free; settings: read-out: Stability
How it was run: (§1)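 Compound was incubated in heparinized plasma at 37 °C for 2 h. Samples taken at various time points were quenched with acetonitrile, dried under nitrogen and reconstituted in methanol/water 20:80. Intact compound was quantified by LC/MS.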

[2] = molecular target: Serine/threonine-protein kinase mTOR (Homo sapiens) (UniProt P42345); assay: Inhibition of mTOR
[3] = Stability in human liver microsomes assessed as compound remaining after 30 mins; type: ADME, Microsome; settings: read-out: Stability
How it was run: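 Compound (10 μM) was incubated with human liver microsomes (1 mg/mL) at 37 °C for 30 min, alongside buffer (pH 7.4) and boiled-microsome controls. NADPH dependence was examined. Reactions were quenched with 3 volumes of cold acetonitrile.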

[4] = test system: U-87MG ATCC; assay: Antitumor activity against human U87MG cells xenografted in nude mouse assessed as tumor growth inhibition administered iv once weekly; type: functional
How it was run: (§2)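 U87MG glioma xenografts in nude mice were staged and randomized (n = 10). Dosing was iv once weekly in D5W (days 0, 6 or days 0, 6, 13), with vehicle controls. Tumor volume was measured twice weekly.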

[5] = Stability in rat plasma assessed as compound remaining after 30 mins relative to basal level; type: ADME, cell-free; settings: read-out: Stability; how it was run: as §1
[6] = species: Homo sapiens; assay: Stability in human plasma assessed as compound remaining after 30 mins relative to basal level
[7] = species: Homo sapiens; assay: Stability in human plasma assessed as compound remaining after 90 mins relative to basal level
[8] = test system: U-87MG ATCC; assay: Antitumor activity against human U87MG cells xenografted in nude mouse assessed as inhibition of AKT T308 phosphorylation at 15 mg/kg, iv administered as single dose measured after 2 hrs; type: functional, organism-based; parameters: dose 15 mg/kg
How it was run: (§3)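 Nude mice bearing U87MG tumors got a single iv dose. Tumors were excised 2 h later and analysed by Western blot for phosphoproteins (AKT S473, T308) against vehicle-treated controls.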

[9] = Stability in nude mouse whole blood assessed as release of (4S,4aR,6aS,7S,9aR,E)-1-(((3-(dimethylamino)propyl)(methyl)amino)methylene)-7,11-dihydroxy-4-(methoxymethyl)-4a-methyl-2,10-dioxo-1,2,4,4a,5,6,6a,7,8,9,9a,10-dodecahydroindeno[4,5-h]isochromen-5-yl hydrogen carbonate; type: ADME, tissue-based
How it was run: (§4)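 Compound was incubated in nude mouse plasma or whole blood at 37 °C for 2 h, with heparin or sodium fluoride/EDTA as anticoagulant. Time-point samples were quenched with acetonitrile, dried, reconstituted and analysed by LC/MS for parent and hydrolysis products.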

[10] = Inhibition of PI3K
[11] = test system: A498; assay: Antitumor activity against human A498 cells xenografted in nude mouse assessed as tumor growth inhibition at 30 mg/kg, iv once weekly
[12] = Stability in rat plasma assessed as compound remaining after 5 mins relative to basal level; type: ADME, cell-free; settings: read-out: Stability; how it was run: as §1
[13] = Solubility in water; type: physicochemical
[14] = test system: U-87MG ATCC; assay: Antitumor activity against human U87MG cells xenografted in nude mouse assessed as tumor growth inhibition at 5 mg/kg, iv once weekly; type: functional, organism-based; parameters: dose 5 mg/kg; how it was run: as §2
[15] = Stability in nude mouse whole blood assessed as rapamycin formation; type: ADME, tissue-based; how it was run: as §4
[16] = Stability in nude mouse liver microsomes assessed as compound remaining after 30 mins; type: ADME, Microsome; settings: read-out: Stability
How it was run: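 Female nude mouse liver microsomes were incubated with compound for 30 min at 37 °C, with NADPH dependence examined. Remaining parent and hydrolysis products were measured.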

[17] = Stability in mouse plasma assessed as compound remaining after 5 mins relative to basal level; type: ADME, cell-free; settings: read-out: Stability; how it was run: as §1
[18] = Stability in mouse plasma assessed as compound remaining after 90 mins relative to basal level; type: ADME, cell-free; settings: read-out: Stability; how it was run: as §1
[19] = test system: Plasma; assay: Stability in mouse plasma in presence of esterase inhibitor sodium fluoride; type: ADME, cell-free; how it was run: as §4
[20] = test system: U-87MG ATCC; assay: Antitumor activity against human U87MG cells xenografted in nude mouse assessed as inhibition of S6K phosphorylation at 15 mg/kg, iv administered as single dose measured after 2 hrs; type: functional, organism-based; parameters: dose 15 mg/kg
[21] = Stability in mouse plasma assessed as compound remaining after 15 mins relative to basal level; type: ADME, cell-free; settings: read-out: Stability; how it was run: as §1
[22] = Stability in rat plasma assessed as compound remaining after 60 mins relative to basal level; type: ADME, cell-free; settings: read-out: Stability; how it was run: as §1
[23] = test system: HT-29; assay: Antitumor activity against human HT-29 cells xenografted in nude mouse assessed as tumor growth inhibition at 15 mg/kg, iv once weekly; type: functional, organism-based; parameters: dose 15 mg/kg
How it was run: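 Nude mice bearing HT29 colon xenografts were randomized into groups (n = 10) and dosed iv once weekly. Agents were in 5% dextrose in water, or in 4% ethanol/5% polysorbate 80/5% PEG400 for the rapamycin-type agent. Tumor growth was monitored against vehicle.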

[24] = test system: U-87MG ATCC; assay: Antitumor activity against human U87MG cells xenografted in nude mouse assessed as tumor growth inhibition at 3 mg/kg, iv once weekly; type: functional, organism-based; parameters: dose 3 mg/kg; how it was run: as §2
[25] = Stability in nude mouse whole blood assessed as 8-((4S,4aR,6aS,7S,9aR,E)-5-(carboxyoxy)-1-(((3-(dimethylamino)propyl)(methyl)amino)methylene)-11-hydroxy-4-(methoxymethyl)-4a-methyl-2,10-dioxo-1,2,4,4a,5,6,6a,7,8,9,9a,10-dodecahydroindeno[4,5-h]isochromen-7-yloxy)-8-oxooctanoic acid formation; type: ADME, tissue-based; how it was run: as §4
[26] = Stability in mouse plasma assessed as compound remaining after 30 mins relative to basal level; type: ADME, cell-free; settings: read-out: Stability; how it was run: as §1
[27] = species: Homo sapiens; assay: Stability in human plasma assessed as compound remaining after 5 mins relative to basal level
[28] = test system: U-87MG ATCC; assay: Antitumor activity against human U87MG cells xenografted in nude mouse assessed as inhibition of AKT S473 phosphorylation at 15 mg/kg, iv administered as single dose measured after 2 hrs; type: functional, organism-based; parameters: dose 15 mg/kg; how it was run: as §3
[29] = species: Homo sapiens; assay: Stability in human plasma assessed as compound remaining after 15 mins relative to basal level
[30] = Stability in rat plasma assessed as compound remaining after 15 mins relative to basal level; type: ADME, cell-free; settings: read-out: Stability; how it was run: as §1
[31] = Stability in rat plasma assessed as compound remaining after 90 mins relative to basal level; type: ADME, cell-free; settings: read-out: Stability; how it was run: as §1
[32] = species: Homo sapiens; assay: Stability in human plasma assessed as compound remaining after 120 mins relative to basal level
[33] = Stability in rat plasma assessed as compound remaining after 120 mins relative to basal level; type: ADME, cell-free; settings: read-out: Stability; how it was run: as §1
[34] = species: Homo sapiens; assay: Stability in human plasma assessed as compound remaining after 60 mins relative to basal level
[35] = Stability in mouse plasma assessed as compound remaining after 120 mins relative to basal level; type: ADME, cell-free; settings: read-out: Stability; how it was run: as §1
[36] = Solubility at pH 7.4; type: physicochemical; settings: buffer
[37] = test system: Plasma; assay: Stability in mouse plasma after 5 hrs; type: ADME, cell-free
[38] = test system: Plasma; assay: Stability in rat plasma after 5 hrs; type: ADME, cell-free
[39] = test system: Plasma; assay: Stability in human plasma after 5 hrs; type: ADME, cell-free
[40] = test system: HT-29; assay: Antitumor activity against human HT-29 cells xenografted in nude mouse assessed as tumor growth inhibition at 5 mg/kg, iv once weekly; type: functional, organism-based; parameters: dose 5 mg/kg
How it was run: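 HT29 cells from ATCC, cultured by standard methods, grown as tumors in nude mice and randomized into groups (n = 10). Agent formulated in 5% dextrose in water and given iv once weekly. Vehicle-dosed controls. Tumor growth was monitored and analyzed as previously described.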

remaining at 1 h [1]: 13%
inhibition [2]: inactive
remaining at 0.5 h [3]: ≥ 50%
remaining at 0.5 h [5]: 71%
remaining at 0.5 h [6]: 91%
remaining at 1.5 h [7]: 82%
Stability [9]: Stable
inhibition [10]: inactive
remaining at 5 min [12]: 91%
solubility ([13]; buffer): Soluble
solubility ([13]; water, read-out: solubility): 460 µg/mL (≈ 288 µM)
Stability [15]: Unstable
remaining at 0.5 h [16]: ≥ 50%
remaining at 5 min [17]: 53%
remaining at 1.5 h [18]: 10%
Stability [19]: Stable
remaining at 0.25 h [21]: 39%
remaining at 1 h [22]: 64%
Stability [25]: Unstable
remaining at 0.5 h [26]: 18%
remaining at 5 min [27]: 86%
remaining at 0.25 h [29]: 93%
remaining at 0.25 h [30]: 80%
remaining at 1.5 h [31]: 53%
remaining at 2 h [32]: 83%
remaining at 2 h [33]: 46%
remaining at 1 h [34]: 83%
remaining at 2 h [35]: 8%
Compound: COC[C@H]1OC(=O)/C(=C\N(C)CCCN(C)C)C2=C(O)C(=O)C3=C([C@H](OC(C)=O)C[C@]4(C)[C@@H](OC(=O)CCCCCCC(=O)O[C@@H]5CC[C@@H](C[C@@H](C)[C@@H]6CC(=O)[C@H](C)/C=C(\C)[C@@H](O)[C@@H](OC)C(=O)[C@H](C)C[C@H](C)/C=C/C=C/C=C(\C)[C@@H](OC)C[C@@H]7CC[C@@H](C)[C@@](O)(O7)C(=O)C(=O)N7CCCC[C@H]7C(=O)O6)C[C@H]5OC)CC[C@@H]34)[C@]21C
Activity [4]: Dose-dependent effect
Activity [8]: Active
Activity [11]: Active
Activity [14]: Active
Activity [20]: Active
Activity [23]: Active
Activity [24]: Active
Activity [28]: Active

Compound: C=CCN(/C=C1\C(=O)O[C@H](COC)[C@@]2(C)C1=C(O)C(=O)C1=C2[C@H](OC(C)=O)C[C@]2(C)[C@@H](O)CC[C@@H]12)CC=C
solubility [36]: > 100 µg/mL

inhibition [2]: inactive
inhibition [10]: inactive
Stability [37]: Stable
Stability [38]: Stable
Stability [39]: Stable
Compound: C=CCN(/C=C1\C(=O)O[C@H](COC)[C@@]2(C)C1=C(O)C(=O)C1=C2[C@H](OC(C)=O)C[C@]2(C)[C@@H](OC(=O)CCCCCCC(=O)O[C@@H]3CC[C@@H](C[C@@H](C)[C@@H]4CC(=O)[C@H](C)/C=C(\C)[C@@H](O)[C@@H](OC)C(=O)[C@H](C)C[C@H](C)/C=C/C=C/C=C(\C)[C@@H](OC)C[C@@H]5CC[C@@H](C)[C@@](O)(O5)C(=O)C(=O)N5CCCC[C@H]5C(=O)O4)C[C@H]3OC)CC[C@@H]12)CC=C

inhibition [2]: inactive
inhibition [10]: inactive
Compound: COC[C@H]1OC(=O)/C(=C\N(C)CCCN(C)C)C2=C(O)C(=O)C3=C([C@H](OC(C)=O)C[C@]4(C)[C@@H](OC(=O)CCCCCCC(=O)O[C@H]5CC[C@H](C[C@@H](C)[C@@H]6CC(=O)[C@H](C)/C=C(\C)[C@@H](O)[C@@H](OC)C(=O)[C@H](C)C[C@H](C)/C=C/C=C/C=C(\C)[C@@H](OC)C[C@@H]7CC[C@@H](C)[C@@](O)(O7)C(=O)C(=O)N7CCCC[C@H]7C(=O)O6)CC5)CC[C@@H]34)[C@]21C

Compound: COC[C@H]1OC(=O)/C(=C\N(C)CCCN(C)C)C2=C(O)C(=O)C3=C([C@H](OC(C)=O)C[C@]4(C)[C@@H](O)CC[C@@H]34)[C@]21C
solubility [36]: > 10000 µg/mL
Activity [40]: inactive
